Data on 23 molecules can be found in ChEMBL document CHEMBL4190321, “Novel 4/3-((4-oxo-5-(2-oxoindolin-3-ylidene)thiazolidin-2-ylidene)amino) benzenesulfonamides: Synthesis, carbonic anhydrase inhibitory activity, anticancer activity and molecular modelling studies” (Eur J Med Chem, 2017).

Assay [1] concerns MCF7. In words: Antiproliferative activity against human MCF7 cells by MTT assay.
Another assay has as its system Caco-2. Nature of the assay: Antiproliferative activity against human Caco2 cells by MTT assay. In general terms: Tetrazolium assays rely on reduction of a dye to a coloured formazan, in cell work by metabolically active cells.
The next assay addresses Carbonic anhydrase 9 (Homo sapiens, UniProt Q16790). In words: Inhibition of human transmembrane carbonic anhydrase 9 by stopped-flow CO2 hydrase assay.
The target in another assay is Carbonic anhydrase 4 (Homo sapiens, UniProt P22748). Nature of the assay: Inhibition of human transmembrane carbonic anhydrase 4 by stopped-flow CO2 hydrase assay.
The target of another assay is Carbonic anhydrase 1 (Homo sapiens, UniProt P00915). Nature of the assay: Inhibition of human cytosolic carbonic anhydrase 1 by stopped-flow CO2 hydrase assay.
Another assay deals with Carbonic anhydrase 2 (Homo sapiens, UniProt P00918). In words: Inhibition of human cytosolic carbonic anhydrase 2 by stopped-flow CO2 hydrase assay.
In assay [2] the test system is MCF7. In words: Induction of apoptosis in human MCF7 cells assessed as decrease in Bcl-2 expression at IC50 by ELISA relative to control. The assay is classed as functional. On the set-up: scale not given: the % may be the effect or the level left. The essentials:
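MCF-7 cells were treated alongside a 1% DMSO control. Bcl-2 protein was measured with a colorimetric ELISA kit and reported in ng/ml. Data are mean ± SD of three separate experiments, and significance versus control was set at P < 0.05.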
In general terms: ELISA stands for enzyme-linked immunosorbent assay.

Bounds are passed on as bounds.

Chain of Carbonic anhydrase 4 (P22748 whole entry): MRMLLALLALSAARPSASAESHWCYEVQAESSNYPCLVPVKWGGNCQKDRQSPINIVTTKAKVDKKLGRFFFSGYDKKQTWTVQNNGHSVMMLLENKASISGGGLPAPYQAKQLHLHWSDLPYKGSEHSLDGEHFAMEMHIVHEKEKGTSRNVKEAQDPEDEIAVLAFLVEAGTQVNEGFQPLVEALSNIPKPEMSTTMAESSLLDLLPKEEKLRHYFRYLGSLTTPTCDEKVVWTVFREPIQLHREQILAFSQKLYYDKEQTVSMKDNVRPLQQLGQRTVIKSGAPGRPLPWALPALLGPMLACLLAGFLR
Chain of Carbonic anhydrase 1 (P00915 whole entry): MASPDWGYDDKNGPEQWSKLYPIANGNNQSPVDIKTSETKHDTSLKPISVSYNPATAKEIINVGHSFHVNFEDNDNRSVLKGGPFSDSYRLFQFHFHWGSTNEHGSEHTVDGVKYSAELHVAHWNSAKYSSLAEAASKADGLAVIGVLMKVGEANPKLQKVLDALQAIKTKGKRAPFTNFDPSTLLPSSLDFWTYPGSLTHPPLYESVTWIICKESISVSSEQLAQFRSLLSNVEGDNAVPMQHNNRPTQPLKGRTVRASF

As for `COc1ccc2c(c1)/C(=C1/S/C(=N/c3cccc(S(N)(=O)=O)c3)NC1=O)C(=O)N2`, the IC50 was more than 200 µM in the assay on MCF7 [1] and 8.39 µM in the assay with Caco-2. The inhibition constant (Ki) at Carbonic anhydrase 9 is 0.0247 µM.

Regarding `NS(=O)(=O)c1cccc(/N=C2\NC(=O)/C(=C3/C(=O)Nc4ccc(Cl)cc43)S2)c1`, the 50% inhibitory concentration (IC50) with MCF7 [1] is more than 200 µM; with Caco-2 it was 5.87 µM. On Carbonic anhydrase 9, this molecule yielded an inhibitory constant (Ki) of 0.062 µM.

With `NS(=O)(=O)c1cccc(/N=C2\NC(=O)/C(=C3/C(=O)N(Cc4ccccc4)c4ccccc43)S2)c1`, the figures for the IC50 in the assay with MCF7 [1] and with Caco-2 were more than 200 µM and 103 µM, respectively. At Carbonic anhydrase 9, this molecule returned a Ki of 0.17 µM.

In the case of `NS(=O)(=O)c1cccc(/N=C2\NC(=O)/C(=C3/C(=O)Nc4ccccc43)S2)c1`, the 50% inhibitory concentration (IC50) with MCF7 [1] is more than 200 µM; with Caco-2, 12.1 µM. Also, the Ki at Carbonic anhydrase 9 is 0.0161 µM.

For `NS(=O)(=O)c1ccc(/N=C2\NC(=O)/C(=C3/C(=O)Nc4ccc(Br)cc43)S2)cc1`, the half-maximal inhibitory concentration (IC50) was determined as 11.3 µM in the assay on MCF7 [1] and 42.3 µM with Caco-2. For the same molecule, the inhibition constant Ki at Carbonic anhydrase 9 was 0.0666 µM.

`CN1C(=O)/C(=C2\S/C(=N/c3ccc(S(N)(=O)=O)cc3)NC2=O)c2ccccc21`: the half-maximal inhibitory concentration (IC50) in the assay with MCF7 [1] came out at 51.9 µM; with Caco-2 it was 163 µM. In addition, the Ki at Carbonic anhydrase 9 came to 0.146 µM.

With `COc1ccc2c(c1)/C(=C1/S/C(=N/c3ccc(S(N)(=O)=O)cc3)NC1=O)C(=O)N2`, the half-maximal inhibitory concentration (IC50) worked out at 125 µM in the assay with MCF7 [1] and 98.3 µM in the assay on Caco-2. The inhibition constant (Ki) is 0.0231 µM on Carbonic anhydrase 9 and more than 10 µM on Carbonic anhydrase 4.

As for `CN1C(=O)/C(=C2\S/C(=N/c3ccc(S(N)(=O)=O)cc3)NC2=O)c2cc(Br)ccc21`, the IC50 with MCF7 [1] was found to be 196 µM; in the assay on Caco-2 it was 13.2 µM. The Ki at Carbonic anhydrase 9 is 0.0389 µM.

Turning to `NS(=O)(=O)c1ccc(/N=C2\NC(=O)/C(=C3/C(=O)Nc4ccc([N+](=O)[O-])cc43)S2)cc1`, the IC50 in the assay on MCF7 [1] was more than 200 µM; in the assay with Caco-2 it was 13.8 µM. The molecule also had an inhibitory constant (Ki) at Carbonic anhydrase 9 of 0.0341 µM.

For `NS(=O)(=O)c1ccc(NC2=NC(=O)CS2)cc1`, affinity at Carbonic anhydrase 9 was put at a Ki of 0.0045 µM.

Consider `Cc1ccc2c(c1)/C(=C1/S/C(=N/c3ccc(S(N)(=O)=O)cc3)NC1=O)C(=O)N2`, for which the IC50 with MCF7 [1] is more than 200 µM; in the assay with Caco-2, 174 µM. For the same molecule, the inhibitory constant (Ki) at Carbonic anhydrase 9 turned out to be 0.0721 µM.

For the molecule `CN1C(=O)/C(=C2\S/C(=N/c3ccc(S(N)(=O)=O)cc3)NC2=O)c2cc(Cl)ccc21`, the half-inhibitory concentration (IC50) with MCF7 [1] was more than 200 µM; with Caco-2, 42.3 µM. Also, on Carbonic anhydrase 9, the inhibition constant (Ki) was determined as 0.123 µM.

`NS(=O)(=O)c1cccc(/N=C2\NC(=O)/C(=C3/C(=O)Nc4ccc([N+](=O)[O-])cc43)S2)c1`: the IC50 was more than 200 µM in the assay with MCF7 [1] and 20.6 µM in the assay with Caco-2. The molecule further returned a Ki at Carbonic anhydrase 9 of 0.048 µM.

For `NS(=O)(=O)c1ccc(/N=C2\NC(=O)/C(=C3/C(=O)Nc4ccccc43)S2)cc1`, the IC50 in the assay with MCF7 [1] and with Caco-2 was more than 200 µM in each case. For the same molecule, the inhibition constant (Ki) was 0.631 µM on Carbonic anhydrase 1, 0.047 µM on Carbonic anhydrase 9, more than 10 µM at Carbonic anhydrase 4 and 0.023 µM on Carbonic anhydrase 2.

For `NS(=O)(=O)c1ccc(/N=C2\NC(=O)/C(=C3/C(=O)Nc4ccc(Cl)cc43)S2)cc1`, the IC50 in the assay with MCF7 [1] came out at 3.96 µM; with Caco-2 it was 20.3 µM. Besides, in the assay with MCF7 [2], the Activity stood at 45%. Besides, the Ki at Carbonic anhydrase 9 stood at 0.0624 µM.

Regarding `NS(=O)(=O)c1ccc(/N=C2\NC(=O)/C(=C3/C(=O)Nc4ccc(F)cc43)S2)cc1`, the 50% inhibitory concentration (IC50) in the assay with MCF7 [1] worked out at 20.5 µM; in the assay on Caco-2, 59.9 µM. The same molecule yielded an inhibition constant Ki at Carbonic anhydrase 9 of 0.0266 µM.

As for `NS(=O)(=O)c1cccc(/N=C2\NC(=O)/C(=C3/C(=O)Nc4ccc(Br)cc43)S2)c1`, the IC50 with MCF7 [1] is more than 200 µM; in the assay with Caco-2 it was 10.8 µM. The same molecule registered a Ki at Carbonic anhydrase 9 of 0.0159 µM.

Take `NS(=O)(=O)c1ccc(/N=C2\NC(=O)/C(=C3/C(=O)N(Cc4ccccc4)c4ccc(Br)cc43)S2)cc1`: the values for the IC50 in the assay on MCF7 [1] and in the assay with Caco-2 were more than 200 µM and 57.8 µM, respectively. Moreover, the Ki on Carbonic anhydrase 9 was determined as 0.321 µM.

As for `NS(=O)(=O)c1ccc(/N=C2\NC(=O)/C(=C3/C(=O)N(Cc4ccccc4)c4ccc(Cl)cc43)S2)cc1`, the half-inhibitory concentration (IC50) was 124 µM with MCF7 [1] and 13.7 µM in the assay with Caco-2. Besides, affinity on Carbonic anhydrase 9 was put at a Ki of 0.0906 µM.

As for `NS(=O)(=O)c1ccc(/N=C2\NC(=O)/C(=C3/C(=O)N(Cc4ccccc4)c4ccccc43)S2)cc1`, the IC50 in the assay on MCF7 [1] and in the assay on Caco-2 was more than 200 µM in each case. The same molecule registered a Ki at Carbonic anhydrase 9 of 0.117 µM.

`COc1cccc2c1C(=O)c1c(O)c3c(c(O)c1C2=O)C[C@@](O)(C(=O)CO)C[C@@H]3O[C@H]1C[C@H](N)[C@H](O)[C@H](C)O1` [DOXORUBICIN] showed an IC50 in the assay on Caco-2 of 3.83 µM.

Take `Cc1cc(C)c2c(c1)/C(=C1/S/C(=N/c3ccc(S(N)(=O)=O)cc3)NC1=O)C(=O)N2`: the figures for the IC50 in the assay on MCF7 [1] and with Caco-2 were more than 200 µM and 146 µM, respectively. The affinity at Carbonic anhydrase 9 corresponds to a Ki of 0.1 µM.

Turning to `NS(=O)(=O)c1cccc(/N=C2\NC(=O)CS2)c1`, on Carbonic anhydrase 9, the Ki stood at 0.0177 µM.

The IC50 is the concentration that gives 50% inhibition. As a reminder, the Ki is the dissociation constant of the complex between target and ligand, obtained from inhibition or displacement.
